In the library only some 4.5% were active in any assay of this set; here they are far more common.
OX1R antag-1 – antagonists of human orexin 1 receptor; CHO/OX1R cells, Fluo-8 calcium fluorescence, orexin A; inhibition, % at 5 µM; hit rate 0.43% among 330,000;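 active = inhibition above its plate's threshold, mean inhibition of all tested compounds on the plate plus 3 SD, cut at about 37% in these data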;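 also: 0% = orexin A challenge wells and 100% = SB-334867-A antagonist wells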
Target sequence (O43613 whole entry, looked up): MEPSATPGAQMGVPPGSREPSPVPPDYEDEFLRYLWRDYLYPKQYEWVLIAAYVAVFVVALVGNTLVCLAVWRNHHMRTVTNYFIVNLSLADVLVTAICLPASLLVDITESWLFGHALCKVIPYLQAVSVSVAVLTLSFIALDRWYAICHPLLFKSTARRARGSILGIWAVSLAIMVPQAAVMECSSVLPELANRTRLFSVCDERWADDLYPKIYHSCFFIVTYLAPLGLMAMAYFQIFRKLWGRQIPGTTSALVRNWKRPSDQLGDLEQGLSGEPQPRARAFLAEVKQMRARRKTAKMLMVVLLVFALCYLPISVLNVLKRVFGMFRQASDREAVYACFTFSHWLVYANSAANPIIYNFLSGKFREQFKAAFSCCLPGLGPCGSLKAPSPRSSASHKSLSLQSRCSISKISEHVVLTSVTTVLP
TAAR1 antag – human TAAR1 antagonism. Q96RJ0. CHO RD-HGA16 TAAR1, Fluo-8 calcium fluorescence, antagonist. inhibition, % at 3 µM. hit rate 1.5% among 360,000. AID 624466;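 active = inhibition above a per-plate cutoff, the mean inhibition of test compounds on that plate plus 3 SD, cut at about 49% in these data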;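 also: 0% = DMSO plus EC80 beta-PEA response and 100% = DMSO alone without agonist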
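Test system – hTAAR1-expressing CHO RD-HGA16 cells, Gα16-coupled · Reagent – β-PEA at EC80 concentration, post-compound challenge · Compound dosing – 3 µM, single point · Timing – 140 s kinetic read after compound, 140 s after agonist · Detection – Fluo-8 intracellular calcium dye fluorescence, real-time kinetic reads · Control set – DMSO and EC80 PEA controls · Repeats – n of 1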
GPR7 antag – blocks human GPR7 receptor signaling; hit rate 1.1% among 290,000; P48145; AID 1861; inhibition, % at 4.4 µM; GPR7-expressing cells, fluorescence antagonist assay; in the data active = inhibition above about 16%, passing the limit was not always enough;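 also: cells stimulated with the agonist NPW; 0% = agonist with vehicle and 100% = vehicle without agonist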
TAAR1 ag – agonists of human TAAR1; CHO RD-HGA16 TAAR1, Fluo-8 calcium fluorescence; vehicle wells 0%, saturating PEA agonist 100%; activation, % at 3 µM; hit rate 0.99% among 360,000;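 active = activation above the mean activation of all test compounds in the run plus 3 SD, cut at about 38% in these data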
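Test system: RD-HGA16 (CHO) cells co-expressing Gα16 and hTAAR1; dosing: one-point dosing at 3 µM (nominal); timing: 17-24 h seeding, 75 min 37 °C dye, 30 min RT; signal: kinetic Fluo-8 calcium fluorescence; read-out basis: % activation relative to PEA EC100 response; controls: DMSO and PEA EC100; replicates: n 1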
CHO parental Ca – signal in parental CHO cells, OX1R antagonist counter-screen | parental CHO-K1, ATP-induced calcium, Fluo-8 fluorescence | inhibition, % at 5.6 µM | hit rate 0.63% among 330,000;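 active = inhibition above that plate's mean sample inhibition plus 3 SD, cut at about 26% in these data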;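 also: 0% = ATP-challenged DMSO wells and 100% = DMSO wells without ATP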
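material = parental CHO cells | also added = ATP as calcium-mobilizing challenge | dosing = single point at 5.6 µM | detection = intracellular calcium via Fluo-8 no-wash fluorescent dye | read-out = % inhibition | benchmarks = low control ATP plus DMSO, high control DMSO only | repeats = one well per compound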
OX1R antag-2 – blocks the human orexin 1 receptor. inhibition, % at 6.6 µM. hit rate 1.8% among 330,000. O43613. OX1R-expressing cells, FRET antagonist read-out; in the data active = inhibition mostly above about 38%, no sharp cut-off; inactive = mostly below about 40%;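 also: 0% = agonist challenge alone and 100% = reference antagonist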
The depositor's hits bear a star; x = not tested or not shown.

SMILES | OX1R antag-1 | TAAR1 antag | GPR7 antag | TAAR1 ag | CHO parental Ca | OX1R antag-2
COCCn1c(SCC(=O)N2CCc3ccccc3C2)nc2ccccc2c1=O | -4 | 19 | 2 | 3 | -16 | 72*
O=C(Cc1c[nH]c2ccccc12)Nc1ccc(Nc2cccnc2)c(-c2ccc(Oc3ccccc3)cc2)c1 | x | 30 | x | 2 | x | x
O=C(NC(=S)Nc1ccccc1N1CCCC1)c1ccco1 | -56 | -9 | 0 | 6 | -17 | 16
CC(C)(C)C(=O)O/N=C(\N)c1ccc([N+](=O)[O-])s1 | -2 | 3 | -5 | 17 | -4 | 19
CC1=C(C(=O)N2CCOCC2)CC(CC(=O)NCCc2ccccn2)C(=O)N1CCCN1CCCC1=O (centres undefined) | x | -9 | x | 16 | x | x
N#CC1=C(N)N2C(=C(C#N)C1c1ccc(Br)cc1)Nc1ccccc12 (centres undefined) | -2 | 41 | 9 | 12 | 14 | 76*
N#Cc1c(N2CCCC2)ccc(Br)c1Cl | -20 | -20 | 17* | 8 | -3 | 21
COc1ccccc1-c1cnc(C(O)c2cccc(F)c2)[nH]1 (centres undefined) | x | -2 | x | 5 | x | x
COc1cccc(NC(=O)C2CCCN(S(=O)(=O)c3cccc4cccnc34)C2)c1 (centres undefined) | 15 | 20 | -4 | 5 | -8 | 55*
COc1ccccc1N1CCN(Cc2ccco2)CC1 | -22 | -7 | -5 | 13 | -2 | 12
O=C(NNC(=O)c1cc(-c2cccnc2)nc2ccccc12)Nc1ccc(Cl)cc1 | 27 | 82* | -9 | 13 | 59* | 32
O=C(COc1ccc(Cl)cc1)NCCCNC(=O)c1ccncc1 | -4 | -7 | 5 | 3 | 1 | 1
Cn1c(=O)c2c(ncn2CC(=O)Nc2nc(-c3ccccc3Cl)cs2)n(C)c1=O | 4 | 19 | -7 | 39* | -6 | 10
COc1ccc(N(CC(=O)NCCSCc2ccco2)S(=O)(=O)c2ccccc2)cc1OC | -12 | 12 | 3 | 3 | -28 | 24
CCc1cccc(NS(=O)(=O)c2c(C)nc3sc(CC)nn3c2=O)c1 | -15 | -5 | 21* | 3 | -13 | 15
CC1=C(C(=O)N2CCOCC2)CC(CC(=O)NC2CCCCC2)C(=O)N1Cc1ccccc1 (centres undefined) | x | -6 | x | 0 | x | x
O=C(CCN1C(=O)c2ccccc2C1=O)N1CCOCC1 | -4 | -4 | -6 | 2 | -6 | 28
CC(C)(O)C#Cc1ccc(CNC[C@H]2O[C@@H](n3cnc4c(N)ncnc43)[C@H](O)[C@@H]2O)s1 | 2 | -3 | x | 2 | -7 | 4
Cc1ccc(NC(=O)COc2ccc(Cl)cc2Cl)cc1S(=O)(=O)N1CCOCC1 | x | 41 | x | 9 | x | x
CCn1c2ccccc2c2cc(CN3CCN(S(C)(=O)=O)CC3)ccc21 | -6 | -18 | 11 | 6 | -7 | 46
Cc1[nH][nH]c(=O)c1N=Nc1ccc(S(N)(=O)=O)cc1 | 0 | -35 | x | 0 | -8 | 41*
Cc1cccc2c3c([nH]c12)CCNC3 | -4 | 28 | 5 | 40* | 9 | 9
COc1ccccc1N(Cc1ccccc1)S(=O)(=O)c1cccc(C(=O)N2CCCCC2)c1 | 6 | 22 | x | -2 | -16 | 15
O=C1NC(=O)C(CC(=O)N(Cc2ccco2)C2(C(=O)NC3CCCC3)CCCCC2)N1 (centres undefined) | -5 | 1 | 11 | 4 | -9 | 15
Cc1ccccc1Nc1nc(N)nc(COC(=O)c2cccc(S(=O)(=O)NCc3ccccc3)c2)n1 | -7 | 55* | 17 | 28 | -11 | 31
SMILES | OX1R antag-1 | TAAR1 antag | GPR7 antag | TAAR1 ag | CHO parental Ca | OX1R antag-2
CC(=O)c1c(C)[nH]c(C(=O)OCC(=O)Nc2cccc(S(=O)(=O)N3CCCC3)c2)c1C | 39* | 50* | 3 | 15 | 29 | 13
CCN(C(=O)CSc1nnc(-c2ccccc2)o1)c1c(N)n(Cc2ccccc2)c(=O)[nH]c1=O | 1 | -9 | 5 | 0 | -17 | 70*
O=C(NC1CCCC1)C(c1ccccc1)N(Cc1ccc(F)cc1)C(=O)c1csnn1 (centres undefined) | -29 | 14 | 5 | -4 | -30 | 20
Cc1ccc(C)c(Sc2ccc(NC(=O)CCN3C(=O)NC4(CCCC4)C3=O)cc2)c1 | 60* | 35 | x | 8 | 63* | 11
CCOC(=O)C1=NN(C(=O)c2ccccc2)C(O)(c2ccc(C)cc2)C1 (centres undefined) | -28 | -14 | -5 | 38* | -17 | 17
Cn1nc(C(C)(C)C)cc1C(=O)NCc1ccc2c(c1)OCO2 | 15 | -8 | 13 | 5 | 48* | 45
CC(C)(C)C1CCC(CN2C(Nc3ccccc3)=NC[C@@H]2Cc2ccccc2)CC1 (some centres undefined) | 51 | 36 | x | 74* | 31 | 3
CC(=O)OC[C@H]1O[C@H](C#Cc2ccc(C(C)(C)C)cc2)C=C[C@H]1OC(=O)Nc1ccccc1 | x | 2 | x | 0 | x | x
C[C@@H]1CN([C@@H](C)CO)C(=O)CCCn2cc(nn2)CO[C@H]1CN(C)C(=O)Nc1cccc(Oc2ccccn2)c1 | x | 0 | x | 6 | x | x
Cc1ccc(S(=O)(=O)N2CCCCC2)cc1C(=O)NCc1ccc(S(N)(=O)=O)cc1 | -6 | 0 | x | 3 | -2 | -1
CCn1c(/C=C/c2ccccc2[N+](=O)[O-])nc2ccccc2c1=O | -8 | -3 | -19 | 5 | -14 | 53*
Nc1[nH]c(C(=O)c2ccccc2)c(-c2cccc3ccccc23)c1C(=O)c1ccc(Br)cc1 | x | -50 | x | 3 | x | x
CN(C)S(=O)(=O)c1cccc(NC(=O)COC(=O)CCSc2ccc(Cl)cc2)c1 | -13 | 14 | 3 | 10 | -2 | 14
CC(C)CCNc1ncnc2c1nnn2Cc1ccccc1Cl | -34 | 21 | 0 | 40* | -10 | 21
COc1ccccc1N1CCN(S(=O)(=O)c2ccc(F)cc2)CC1 | -13 | 3 | -5 | 38* | -5 | -1
COc1ccc(-n2nc(C(=O)NCC(=O)N3CCN(c4ccccc4OC)CC3)c3ccccc3c2=O)cc1OC | -1 | 52* | 0 | 13 | -7 | 15
COc1ccc(CCn2c(=N)c(C(=O)NCc3ccco3)cc3c(=O)n4ccccc4nc32)cc1 | -8 | 17 | -2 | 3 | 2 | 47*
NC(=O)CSc1nnc(-c2ccc([N+](=O)[O-])cc2)o1 | -11 | -15 | -9 | 0 | 12 | 55*

From PubChem BioAssay
